Experimental data taken from ChEMBL document CHEMBL4513216, “Probing the Open Global Health Chemical Diversity Library for Multistage-Active Starting Points for Next-Generation Antimalarials” (ACS Infect Dis, 2020).

assay: Toxicity liver stage against HepG2, at 10uM; assay type: cell-based; parameters: test concentration 10 uM, cell line HepG2-A16-CD81EGFP; settings: human, HepG2-A16-CD81EGFP cells; read-out: INHIBITION
Procedure, shortened: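 Uninfected HepG2-A16-CD81EGFP cells, 3 × 10^3 per well, 1536-well, plated on prespotted compound at 10 μM final, parasite-free screening media added to match infected plates; puromycin 10 μM positive, DMSO 0.5% negative; run in parallel with 48 h PbLuc assay at 37 °C, 5% CO2; viability by CellTiter-Glo luminescence, normalized to controls.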

Structure (SMILES)	cytotoxicity at 10 µM
CNc1oc(COc2ccc3c(c2)OCO3)nc1C#N	-58.3%
Cc1nn(-c2ccccn2)c2c1C(c1cnn(C)c1)SCC(=O)N2 (stereo not given)	-44.1%
COc1ccc2cc(NC(=O)CCNc3ncccn3)cnc2c1	-43%
Cn1cnc2cc(CCC(=O)Nc3n[nH]c(C4CC4)n3)ccc21	5.21%
O=C(N1CCCC1)N1C[C@H]2CC[C@@]3(N=C(c4ccccc4)NC3=O)[C@H]2C1	0.516%
CC(=O)N1CC[C@@]2(C(=O)Nc3ccccc3)CCN(S(C)(=O)=O)CC[C@@H]12	2.96%
CCC1=N[C@@]2(CC[C@@H]3CN(S(C)(=O)=O)C[C@@H]32)C(=O)N1CC(C)C	2.58%
COc1ccc(N2CCN(CC(O)c3ccc(C)cc3C)CC2)cc1 (stereo not given)	11.8%
Cc1ccccc1N1CC2(CCN(S(=O)(=O)C3CC3)C2)CC1=O (stereo not given)	3.12%
CN(C)S(=O)(=O)Nc1ccc(Oc2ccc3c(c2)OCO3)cc1	1.43%
Cc1nn(C)c2cnn(CC(=O)NCc3ccccc3F)c12	7.8%
O=C(C1CCOCC1)N1CCCC1c1cncc(CN2CCCC2)n1 (stereo not given)	-0.802%
Cn1ccc(CN2CC(Cc3nccc4cc[nH]c34)C2)n1	9.51%
Cc1cc2c(=O)n3c(nc2s1)CCN(C(=O)c1c(C)noc1C)CC3	17.7%
CC(C)(N)C(=O)N1CCCC(c2cncc(Oc3cccnc3)n2)C1 (stereo not given)	-20.6%
CCn1cc(CN2CCC(c3[nH]ncc3S(C)(=O)=O)C2)cn1 (stereo not given)	-2.33%
Cc1nc(-c2cccc(C(=O)O)c2)cc(C2CCCN(C(C)C)C2)n1 (stereo not given)	-7.44%
COc1cccc(-c2noc(C3CCN(CC(N)=O)C3)n2)c1 (stereo not given)	-11.3%
NC(=O)CCCNC(=O)CCc1cc(Br)cs1	4.11%
CCOc1ccc(N(C)Cc2nc(C)c(C)o2)cc1	19.9%
Cc1cc(N(Cc2ccccc2F)C2CC2)n2nc(C(F)(F)F)nc2n1	0.43%
O=C(CSCc1ccncc1)NCC1CCN(C2CC2)C1 (stereo not given)	0.224%

Structure (SMILES)	cytotoxicity at 10 µM
Cc1ccc(OCC(=O)NC2(C#N)CCSCC2)cc1C	5.7%
CCOc1ccc(SCCNS(=O)(=O)CC)cc1	2.71%
O=C(Nc1ccccc1F)NC1(CO)CCOCC1	-46.4%
COc1cccc(Cn2cccc(C#N)c2=O)c1	11.3%
O=C(NCCSc1ccccc1F)NCc1cccnc1	-5.31%
COc1cccc(CCCNC(=O)N2CCC(O)(C(F)(F)F)C2)c1 (stereo not given)	-4.25%
Cc1nn(C)c(C)c1C1CCCN1CCOc1ccccc1C#N (stereo not given)	8.13%
CCc1ncncc1C(=O)NCCNc1ncnc2sccc12	-5.68%
Cc1nc(CCNC(=O)NCC(O)c2cccc(Cl)c2)cs1 (stereo not given)	14%
CC(NC(N)=O)C(=O)NCc1ccnc(Oc2ccc(F)cc2)c1 (stereo not given)	8.26%
CC(C)N1CCN(S(=O)(=O)c2ncn(C)c2Cl)CC1	13.9%
Cn1ncnc1CNC(=O)N(CCCO)C1CCc2ccccc21 (stereo not given)	-5.95%
Cc1ccc(OCCC(=O)NC(C)c2ccncc2)cc1 (stereo not given)	-3.86%
COc1ccc(Nc2ccc(C#N)cn2)cc1N1CCCC1=O	10.1%
CN(C)S(=O)(=O)c1ccc2c(c1)N(Cc1nccn1C)CCC2	2.26%
CCOc1ccc(C(=O)NCCCNc2ncccn2)cc1	11.5%
CCNC(=O)NC1CN(Cc2ccccc2N(C)C)C[C@@H]1OC (stereo not given in full)	-8.11%
Cc1ncsc1C(=O)OCCN1CCCc2ccccc21	2.42%
COc1ccc(C(C)N2CCC(C(=O)NC3CC3)CC2)cc1Cl (stereo not given)	-50.6%
CCC(=O)NC1CCCN(Cc2ccc(-n3ccnc3)cc2)C1 (stereo not given)	-47.8%
Cc1cc(C(=O)N2CCc3c(ncn3CCc3ccccc3)C2)on1	-3.58%
CCN(CC)S(=O)(=O)N1CCCN(CC2CCCO2)CC1 (stereo not given)	5.69%

Structure (SMILES)	cytotoxicity at 10 µM
CC1CCCN(c2ccccc2OCC(=O)NC2CCOCC2)C1 (stereo not given)	-23.5%
CCOCCC(=O)NCc1ccnc(NC2CC2)c1	0.545%
COc1cc(C)nc(N2CCN(Cc3nccn3C)CC2)n1	-1.8%
COCC(=O)N1CCC2(CCC2NC(=O)c2ccn(C)c2)CC1 (stereo not given)	-76.4%
CN(Cc1cccnc1)CC1CN(C(N)=O)Cc2nccn2C1 (stereo not given)	-80.3%
Cc1ccc2c(c1)C1(CCNCC1)CN2C(=O)C(C)C	-77%
O=C(c1ccnnc1)N1CCn2cc(CN3CCCCC3)nc2C1	-74.9%
CC(=O)N1CCOC2(CCCN(C(=O)c3ccc(Cl)cc3)C2)C1 (stereo not given)	-66.6%
CC(=O)N[C@@H]1CN(Cc2ccccc2C#N)C[C@H]1c1ccc(C)cc1	-4.27%
Cc1nc(C)n(CCCNc2ncnc(C)c2C)n1	-1.74%
CCNc1ncc(C(=O)N(C)CCc2nc3cc(Cl)ccc3[nH]2)cn1	-45.8%
CCc1ncc(C(=O)N(CCOC)Cc2ccccc2F)cn1	0.728%
COCCN1CCN(C(=O)C(c2cccc(F)c2)N(C)C)CC1 (stereo not given)	9.63%
Cc1ccc(NC(=O)CNC(C)CN2CCOCC2)c(F)c1 (stereo not given)	-51.8%
Cc1cccnc1CN1CCN(C(=O)[C@@]23CNC[C@@H]2CN(C)C3)CC1	2.3%
O=C(c1ccoc1)N1CCn2nc(CN3CCSCC3)cc2C1	-57.8%
Cc1cc(CN2CCC3(CC2)CC(C(=O)O)N(C(=O)C2CC2)C3)oc1C (stereo not given)	-7.32%
CC(C)c1nc(CN(C)C(=O)CNC(N)=O)cs1	17.4%
Cc1cc(-n2nc(C)nc2-c2cn(CCN)nn2)ccn1	7.55%
CCNc1ncc(C(=O)NCC2OCCc3ccccc32)cn1 (stereo not given)	-53.1%
CC1CCCCN1C1CN(C(=O)c2sccc2S(N)(=O)=O)C1 (stereo not given)	-1.45%
COC(C)(C)Cn1ccnc1-c1cccc(C(C)N(C)C)c1 (stereo not given)	-3.59%

Structure (SMILES)	cytotoxicity at 10 µM
CC(=O)N1CCCN(C(C(=O)O)c2ccc(C)cc2C)CC1 (stereo not given)	-3.98%
CCc1nc(N)nc(NCCC(=O)NC2CCCCC2)c1C	-38.9%
CN1[C@@H](c2ccccc2)[C@@H](C(=O)NCC2CCOCC2)C[C@@]1(C)C(=O)O	-40.4%
CC(C)[C@@H]1CN(C(=O)NCCc2ccccc2)C[C@H]1NS(=O)(=O)N(C)C	3.08%
CC(C)c1nnsc1CNC(=O)C1CCN(C(=O)C2CCCC2)CC1	1.05%
Nc1nc2c(c(N3CCCC3)n1)CCN(Cc1ccccn1)CC2	-35.3%
CCn1c(CC2CCN(C(=O)c3cc(C(C)C)n[nH]3)CC2)n[nH]c1=O	-44.4%
CC[C@@]1(O)CCN(C(=O)c2ccc(OC(F)F)cc2)C[C@H]1O	6.2%
Cn1ncc(CN2CCc3onc(-c4cccc(F)c4)c3C2)c1C1CC1	1.31%
COCCC(=O)N1Cc2cnc(Cc3ccc(OC)cc3)nc2C1	-0.641%
O=C(Cn1cccnc1=O)NC(Cc1ccsc1)c1ccccn1 (stereo not given)	-5.66%
CN1CCN(C2CCN(CCOc3ccc(C#N)cc3)CC2)C1=O	-1.03%
c1cc2n(n1)CC(CNCc1ccc(OC3CCCC3)nc1)CN2 (stereo not given)	-5.17%
CC(NC(=O)Cn1cccn1)c1ccc2c(c1)OCCO2 (stereo not given)	-2.23%
c1ccc(-n2cc(CNCC3CCCN3c3cccnn3)cn2)cc1 (stereo not given)	-8.85%
Cn1ccnc1CN1CCCN(C(=O)c2ccc3c(c2)OCO3)CC1	-6.61%
c1ccc(-n2cc(CNC3CCc4ncnn4C3)nn2)cc1 (stereo not given)	-4.01%
Cc1nc(CN2CCN(C(=O)NC(C)c3cccnc3)CC2)cs1 (stereo not given)	-10.4%
Cc1nc(C)c(CN2CCOC(CNc3cccnn3)C2)s1 (stereo not given)	-1.71%
CCc1nc(CN2CCOC(CNc3cccnn3)C2)cs1 (stereo not given)	-11%
O=C(CCCOc1ccc(F)cc1F)N1CCCC1Cn1cccn1 (stereo not given)	-5.67%
Cc1nc(CN2CCc3nn(C(C)C)c(=O)cc3C2)oc1C	-7.52%

Structure (SMILES)	cytotoxicity at 10 µM
COc1ccccc1CC(=O)N1CCC(NCc2cccnc2)CC1	-5.7%
CC(C)Cc1noc(CN2CCCC(Cn3cncn3)C2)n1 (stereo not given)	-2.6%
CC(C)(C)C(=O)NC(c1nccs1)C1CCN(CC2CCCCC2)CC1 (stereo not given)	6.5%
CCC(CN1CCCC1)NC(=O)Cc1c(C)[nH]c2c(C)cc(C)cc12 (stereo not given)	14.6%
CCCC(=O)N1CCC(O)(Cn2c(CC)nc3ccccc3c2=O)CC1	-2.03%
CCCS(=O)(=O)N1CCC2(CN(c3ccccc3)C(=O)CN2C)C1 (stereo not given)	4.15%
COCCN1CC[C@@H]2OC[C@H](C(=O)NCc3cccs3)C[C@@H]2C1	2.7%
COc1ccc(CNCc2ccnc(N3CCCC3)c2)c(OC)c1	3.45%
CC(C)(CO)CNC(=O)c1cc(-c2cc[nH]n2)n2ccccc12	20%
C[C@@H]1CN(C(=O)c2cccs2)C[C@]12CCN(CCN(C)C)C2=O	4.4%
c1csc(CN2CCCn3cnc(CN4CCCC4)c3C2)c1	-72.7%
Cc1cnc(N2CC[C@@H]3O[C@@H](COCc4ccccn4)CC[C@@H]32)nc1	-88.3%
Cc1ccc(N2CCO[C@H]3CN(Cc4ccoc4)C[C@H]32)nn1	-70.7%
CCOCC1CN(Cc2ccc(F)cc2)Cc2nn(C)cc21 (stereo not given)	-83.3%
O=C(c1cccnc1)N1CCn2nnc(COc3ccccn3)c2C1	-76.2%
O=C(C1=CCCC1)N1CCC2(CC1)CC(Oc1cccnc1)CO2 (stereo not given)	-1.58%
Cc1noc(C)c1CN1C[C@@H]2CCCO[C@@H]2[C@H](NS(C)(=O)=O)C1	12.2%
O=C(c1ccc(F)cc1F)N1C[C@@H]2CC[C@H]1CN(Cc1ccccc1)C2	5.04%
CCC(C)Oc1ccccc1Cn1cc2[nH]cccc-2c1=O (stereo not given)	-0.0261%
COc1cccc(C(=O)NC(c2ccccn2)C2CCC(CN)CC2)c1 (stereo not given)	-9.33%
CS(=O)(=O)N1C[C@H]2CC[C@@H](C1)N(Cc1ccc3nsnc3c1)C2	3.18%
CC(C)CCN1C[C@@H]2C[C@H](C(=O)Nc3cccnc3)[C@H](C1)O2	-82.5%
